Results reported in ChEMBL document CHEMBL4043167, “Identification of pyrazolopyrimidine arylsulfonamides as CC-chemokine receptor 4 (CCR4) antagonists” (Bioorg Med Chem, 2017).
In brackets after ≈: the same amount, converted by molar mass. Activity calls are given as the source filed them. The rule behind the calls is not given here.

What was measured:
[1] = Lipophilicity, log D of the compound by chromatographic analysis; format: physicochemical
In short: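 Chromatographic logD measured at pH 7.4 (chromlogD7.4).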

[2] = Kinetic solubility of the compound by chemiluminescent nitrogen detection assay; format: physicochemical; details: read-out: Kinetic_solubility
[3] = biological target: T1, C-C chemokine receptor type 4 (Homo sapiens, UniProt P51679); assay: Antagonist activity at human recombinant CCR4 receptor expressed in CHO cell membranes by [35S]GTPgammaS binding assay; format: functional
T1 sequence (P51679 whole entry): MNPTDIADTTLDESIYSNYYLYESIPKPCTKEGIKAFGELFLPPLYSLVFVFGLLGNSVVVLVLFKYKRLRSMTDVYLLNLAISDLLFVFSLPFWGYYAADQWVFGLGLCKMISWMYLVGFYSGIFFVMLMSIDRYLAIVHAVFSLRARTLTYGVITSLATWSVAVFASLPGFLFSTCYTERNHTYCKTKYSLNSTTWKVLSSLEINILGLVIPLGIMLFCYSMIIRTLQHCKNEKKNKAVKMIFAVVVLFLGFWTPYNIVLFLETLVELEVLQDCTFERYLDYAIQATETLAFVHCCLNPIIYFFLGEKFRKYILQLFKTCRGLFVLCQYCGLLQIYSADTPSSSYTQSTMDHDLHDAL

Canis familiaris = assay: Clearance in Beagle dog at 0.5 mg/kg by LCMS/MS method; details: in vivo
[4] = Clearance in human microsomes; format: ADME, Microsome
[5] = biological target: T1, C-C chemokine receptor type 4; assay: (§1) Antagonist activity at CCR4 receptor in human whole blood assessed as F-actin polymerization after 30 mins by FACS-based flow cytometric analysis; details: read-out: pA2 (converted)
[6] = Oral bioavailability in Sprague Dawley (crl:CD(SD)) rat at 1 mg/kg by LCMS/MS method; format: ADME, organism-based; details: in vivo
In short: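 Rat given an oral dose of 1 mg/kg, with a 1 mg/kg IV dose for comparison; oral bioavailability calculated.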

[7] = Oral bioavailability in Beagle dog at 1 mg/kg by LCMS/MS method; format: ADME, organism-based, Canis lupus familiaris; details: in vivo
[8] = Clearance in rat microsomes; format: ADME, Microsome
albumin = albumin (Homo sapiens, UniProt P02768); assay: Binding affinity to HSA; format: ADME; details: human serum albumin (HSA), read-out: PB (converted)
[9] = Volume of distribution at steady state in Beagle dog at 1 mg/kg by LCMS/MS method; format: ADME, organism-based, Canis lupus familiaris; details: in vivo, read-out: Vdss
[10] = Half life in Sprague Dawley (crl:CD(SD)) rat at 1 mg/kg, iv by LCMS/MS method; format: ADME, organism-based; details: in vivo
In short: (§2)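 Rat given a single IV dose of 1 mg/kg; blood clearance, half-life and volume of distribution derived from the IV profile.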

[11] = Volume of distribution at steady state in Sprague Dawley (crl:CD(SD)) rat at 1 mg/kg, iv by LCMS/MS method; format: ADME, organism-based; details: in vivo, read-out: Vdss; in short: as §2
[12] = Half life in Beagle dog at 1 mg/kg by LCMS/MS method; format: ADME, organism-based, Canis lupus familiaris; details: in vivo
Rattus norvegicus = assay: Clearance in Sprague Dawley (crl:CD(SD)) rat at 1 mg/kg, iv by LCMS/MS method; format: ADME, organism-based; details: in vivo; in short: as §2
[13] = Clearance in dog microsomes; format: ADME, Canis lupus familiaris, Microsome
[14] = biological target: T2, C-C chemokine receptor type 4 (Homo sapiens) (UniProt P51679); assay: as §1
T2 sequence (whole entry): T1 sequence (P51679 whole entry)

Sequence of albumin (P02768 whole entry): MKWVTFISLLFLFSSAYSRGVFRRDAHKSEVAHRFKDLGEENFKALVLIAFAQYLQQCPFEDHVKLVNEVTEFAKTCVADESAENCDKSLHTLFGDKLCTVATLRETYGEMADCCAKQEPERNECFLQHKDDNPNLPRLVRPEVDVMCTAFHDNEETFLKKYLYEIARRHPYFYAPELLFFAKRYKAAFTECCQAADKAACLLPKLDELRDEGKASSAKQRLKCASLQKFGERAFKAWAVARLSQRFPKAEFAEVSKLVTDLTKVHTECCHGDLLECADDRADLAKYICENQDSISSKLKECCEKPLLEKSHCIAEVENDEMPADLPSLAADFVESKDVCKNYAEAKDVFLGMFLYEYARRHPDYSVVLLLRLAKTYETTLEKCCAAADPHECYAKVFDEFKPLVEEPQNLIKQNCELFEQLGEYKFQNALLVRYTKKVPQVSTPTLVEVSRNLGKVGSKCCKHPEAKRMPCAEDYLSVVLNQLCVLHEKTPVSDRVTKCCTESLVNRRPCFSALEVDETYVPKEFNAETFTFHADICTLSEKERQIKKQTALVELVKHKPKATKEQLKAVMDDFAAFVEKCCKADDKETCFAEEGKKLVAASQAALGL

COc1nn(C)c2nc(NC(C)C)nc(NS(=O)(=O)c3cccc(Cl)c3Cl)c12
chromatographic logD [1]: 5.2 | solubility kinetic [2]: ≥ 551 µM | IC50 [3]: 3160 nM

COc1nn(C)c2nc(C)nc(NS(=O)(=O)c3cccc(Cl)c3Cl)c12
chromatographic logD [1]: 3.4 | solubility kinetic [2]: ≥ 557 µM | IC50 [3]: 631 nM

COc1nn(C(C)C)c2ncnc(NS(=O)(=O)c3cccc(Cl)c3Cl)c12
chromatographic logD [1]: 4.5 | solubility kinetic [2]: 404 µM (≈ 168 µg/mL) | IC50 [3]: 251 nM

Cn1ncc2c(NS(=O)(=O)c3cccc(Cl)c3Cl)ncnc21
chromatographic logD [1]: 1.7 | solubility kinetic [2]: 476 µM (≈ 171 µg/mL) | IC50 [3]: 1260 nM

Cn1nc(NS(=O)(=O)c2cccc(Cl)c2Cl)c2ccccc21
chromatographic logD [1]: 4.6 | solubility kinetic [2]: 124 µM (≈ 44.2 µg/mL) | IC50 [3]: 2000 nM

COc1nn(C)c2cccc(NS(=O)(=O)c3cccc(Cl)c3Cl)c12
chromatographic logD [1]: 6.5 | solubility kinetic [2]: 80 µM (≈ 30.9 µg/mL) | IC50 [3]: 794 nM

COc1nn(C)c2ncnc(NS(=O)(=O)c3cccc(Cl)c3Cl)c12
clearance (Canis familiaris): 4 mL/min/kg | CL [4]: < 0.53 mL/min/g | Kb [5]: > 6310 nM | chromatographic logD [1]: 2.4 | bioavailability [6]: 62% | solubility kinetic [2]: ≥ 581 µM | bioavailability [7]: 100% | CL [8]: 0.58 mL/min/g | fraction unbound (albumin): 0.015 | Vd [9]: 0.3 L/kg | half-life [10]: 1.9 h | Vd [11]: 0.3 L/kg | half-life [12]: 0.6 h | clearance (Rattus norvegicus): 2 mL/min/kg | CL [13]: 0.65 mL/min/g | IC50 [3]: 63.1 nM

COc1ccc(COc2nc(Br)cnc2NS(=O)(=O)c2ccc(C)cc2)cc1OCCN(C)C
chromatographic logD [1]: 3.1 | solubility kinetic [2]: 309 µM (≈ 170 µg/mL)

COc1nn(C)c2ncnc(NS(=O)(=O)c3ccc(Cl)s3)c12
Kb [5]: > 6310 nM | chromatographic logD [1]: 1.6 | solubility kinetic [2]: ≥ 538 µM | fraction unbound (albumin): 0.023 | IC50 [3]: 79.4 nM

COc1nn(C)c2nc(N(C)C)nc(NS(=O)(=O)c3cccc(Cl)c3Cl)c12
chromatographic logD [1]: 4 | solubility kinetic [2]: ≥ 626 µM | IC50 [3]: 631 nM

COc1ccc2c(cnn2C)c1NS(=O)(=O)c1cccc(Cl)c1Cl
chromatographic logD [1]: 5 | solubility kinetic [2]: 175 µM (≈ 67.6 µg/mL) | IC50 [3]: 10000 nM

Cn1ncc2c(NS(=O)(=O)c3cccc(Cl)c3Cl)cccc21
chromatographic logD [1]: 3.2 | solubility kinetic [2]: 170 µM (≈ 60.6 µg/mL) | IC50 [3]: 3160 nM

COc1n[nH]c2ncnc(NS(=O)(=O)c3cccc(Cl)c3Cl)c12
chromatographic logD [1]: 1.8 | solubility kinetic [2]: 402 µM (≈ 150 µg/mL) | IC50 [3]: 158 nM

CCNc1nc(NS(=O)(=O)c2cccc(Cl)c2Cl)c2c(OC)nn(C)c2n1
chromatographic logD [1]: 4.2 | solubility kinetic [2]: 219 µM (≈ 94.5 µg/mL) | IC50 [3]: 251 nM

COCCn1nc(OC)c2c(NS(=O)(=O)c3cccc(Cl)c3Cl)ncnc21
chromatographic logD [1]: 2.6 | solubility kinetic [2]: ≥ 442 µM | IC50 [3]: 316 nM

COc1cccc2c1c(NS(=O)(=O)c1cccc(Cl)c1Cl)nn2C
pA2 [14]: inactive | bioavailability [6]: 24% | solubility kinetic [2]: 288 µM (≈ 111 µg/mL) | fraction unbound (albumin): 0.023 | half-life [10]: 1.2 h | Vd [11]: 0.5 L/kg | clearance (Rattus norvegicus): 17 mL/min/kg

COc1nc(NS(=O)(=O)c2cccc(Cl)c2Cl)c2c(OC)nn(C)c2n1
chromatographic logD [1]: 1.9 | solubility kinetic [2]: 148 µM (≈ 61.9 µg/mL) | IC50 [3]: 794 nM

COc1nn(CC(N)=O)c2ncnc(NS(=O)(=O)c3cccc(Cl)c3Cl)c12
chromatographic logD [1]: 1.1 | solubility kinetic [2]: ≥ 490 µM | IC50 [3]: 501 nM

CCOc1n[nH]c2ncnc(NS(=O)(=O)c3cccc(Cl)c3Cl)c12
chromatographic logD [1]: 2.3 | solubility kinetic [2]: ≥ 438 µM | IC50 [3]: 794 nM

COc1nn(CC(=O)O)c2ncnc(NS(=O)(=O)c3cccc(Cl)c3Cl)c12
chromatographic logD [1]: 0.8 | solubility kinetic [2]: ≥ 483 µM | IC50 [3]: 200 nM

COc1nn(C)c2nc(N)nc(NS(=O)(=O)c3cccc(Cl)c3Cl)c12
chromatographic logD [1]: 2.4 | solubility kinetic [2]: ≥ 649 µM | IC50 [3]: 316 nM

COc1nn(C2COC2)c2ncnc(NS(=O)(=O)c3cccc(Cl)c3Cl)c12
chromatographic logD [1]: 2.1 | solubility kinetic [2]: 142 µM (≈ 61.1 µg/mL) | IC50 [3]: 251 nM

CNc1nc(NS(=O)(=O)c2cccc(Cl)c2Cl)c2c(OC)nn(C)c2n1
chromatographic logD [1]: 3.2 | solubility kinetic [2]: 376 µM (≈ 157 µg/mL) | IC50 [3]: 79.4 nM

COc1nn(CCN(C)C)c2ncnc(NS(=O)(=O)c3cccc(Cl)c3Cl)c12
chromatographic logD [1]: 1.6 | solubility kinetic [2]: 358 µM (≈ 159 µg/mL) | IC50 [3]: 3980 nM

CCn1[nH]c2ncnc(NS(=O)(=O)c3cccc(Cl)c3Cl)c2c1=O
chromatographic logD [1]: 1.2 | solubility kinetic [2]: ≥ 383 µM | IC50 [3]: > 31600 nM

COc1nn(C)c2nc(NCCN(C)C)nc(NS(=O)(=O)c3cccc(Cl)c3Cl)c12
chromatographic logD [1]: 1.4 | solubility kinetic [2]: ≥ 444 µM | IC50 [3]: > 31600 nM

CNC(=O)Cn1nc(OC)c2c(NS(=O)(=O)c3cccc(Cl)c3Cl)ncnc21
chromatographic logD [1]: 1.3 | solubility kinetic [2]: ≥ 509 µM | IC50 [3]: 631 nM

COCCNc1nc(NS(=O)(=O)c2cccc(Cl)c2Cl)c2c(OC)nn(C)c2n1
chromatographic logD [1]: 3.3 | solubility kinetic [2]: ≥ 441 µM | IC50 [3]: 7940 nM

Cn1ncc2c(NS(=O)(=O)c3cccc(Cl)c3Cl)ccnc21
chromatographic logD [1]: 1.7 | solubility kinetic [2]: ≥ 310 µM | IC50 [3]: 12600 nM

COCCOc1nn(C)c2ncnc(NS(=O)(=O)c3cccc(Cl)c3Cl)c12
chromatographic logD [1]: 2.3 | solubility kinetic [2]: ≥ 463 µM | IC50 [3]: 794 nM

O=S(=O)(Nc1ncnc2[nH]nc(O)c12)c1cccc(Cl)c1Cl
chromatographic logD [1]: 0.8 | solubility kinetic [2]: ≥ 234 µM | IC50 [3]: 15800 nM

COc1nn(C)c2nc(NC3COC3)nc(NS(=O)(=O)c3cccc(Cl)c3Cl)c12
chromatographic logD [1]: 2.2 | solubility kinetic [2]: ≥ 712 µM | IC50 [3]: 10000 nM
